What was measured:
human liver microsomes [1] = assay: Atropselective; format: in vitro ADME; conditions: for EF of the OH-PCB metabolite before racemization: representative extract, 15 min incubation, 50 μM PCB 91, HLMs from donor H5
In short: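 Racemic PCB 91 at 50 μM was incubated 15 min at 37 °C with 0.1 mg/mL microsomes and 1 mM NADPH, in triplicate. Depletion runs used 5 or 50 μM, 120 min, 0.5 mg/mL protein and 0.5 mM NADPH. Metabolites were methylated with diazomethane. GC-μECD used a ChiralDex B-DM column (135 °C) for PCB 91, 5-91 and 4-91, and a G-TA column (140 °C) for 3-100. EF = E1/(E1+E2) by drop valley; mean ± SD.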

human liver microsomes [2] = format: in vitro ADME; conditions: for Difference in rate of metabolite formation, donor H1 vs. donor H5: individual donor HLM preparations
In short: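 Pooled HLMs (50 donors, mixed gender) or female single-donor HLMs (H1–H5, age 20–58) were used. Buffer was 0.1 M phosphate pH 7.4 with 3 mM MgCl2. Pre-incubated 5 min at 37 °C, then started with substrate in DMSO (≤0.5% of volume), in triplicate. Stopped with ice-cold 0.5 M NaOH and heated 110 °C for 10 min. Extracts were methylated and run on GC-μECD against PCB 204 using relative response factors. Rates adjusted per nmol P450 or per mg protein.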

[3] = format: physicochemical; conditions: extract heated at 300 °C for 2 h; for EF of the OH-PCB metabolite after racemization: 15 min incubation, donor H5
In short: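 Representative hexane extracts were placed in amber ampules and heated at 300 °C. One came from a pooled-HLM incubation; the other from a 50 μM PCB 91 incubation with donor H5 microsomes. Both were re-run by enantioselective GC-μECD, ChiralDex B-DM or G-TA column according to analyte. EF = E1/(E1+E2), drop valley method.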

rat liver microsomes = conditions: E2-PCB 91 enriched; cited from earlier work
recombinant rat CYP2B1 = conditions: E2-PCB 91 enriched; cited from earlier work

SMILES | EF of the OH-PCB metabolite before racemization (human liver microsomes [1]) | Difference in rate of metabolite formation, donor H1 vs. donor H5 (human liver microsomes [2]) [fold] | EF of the OH-PCB metabolite after racemization [3] | EF of PCB 91 in incubations with rat liver microsomes (rat liver microsomes) | EF of PCB 91, all other incubations (human liver microsomes [1]; high concentrations of racemic PCB 91) | PCB 91 added to the incubation converted to OH-PCB metabolites (human liver microsomes [2]; 50 μM PCB 91, 0.1 mg/mL HLMs, 1 mM NADPH, 5 or 15 min, 37 °C) [%] | EF of PCB 91 in incubations with recombinant rat CYP2B1 (recombinant rat CYP2B1) | EF of PCB 91 after racemization ([3]; 2 h incubation, 5 μM PCB 91, pHLMs)
Oc1c(Cl)cc(Cl)c(-c2ccc(Cl)cc2Cl)c1Cl [3-100, 2,2′,4,4′,6-pentachlorobiphenyl-3-ol] | 0.87 | 2.6 | 0.46 | – | – | – | – | –
Oc1cc(Cl)c(-c2ccc(Cl)cc2Cl)c(Cl)c1Cl [4-91, 2,2′,3,4′,6-pentachlorobiphenyl-4-ol] | 0.85 | 5.4 | 0.51 | – | – | – | – | –
Oc1cc(Cl)c(Cl)c(-c2ccc(Cl)cc2Cl)c1Cl [5-91, 2,2′,3,4′,6-pentachlorobiphenyl-5-ol] | 0.43 | 19 | 0.49 | – | – | – | – | –
Clc1ccc(-c2c(Cl)ccc(Cl)c2Cl)c(Cl)c1 [PCB 91, 2,2′,3,4′,6-pentachlorobiphenyl] | – | – | – | 0.43 | near racemic | ≤ 2 | 0.45 | 0.50
